Data taken from ChEMBL document CHEMBL1155986, “Discovery of 4H-pyrazolo[1,5-a]pyrimidin-7-ones as potent inhibitors of hepatitis C virus polymerase” (Bioorg Med Chem Lett, 2009).

Legend:
[1] = Inhibition of HCV NS5B deltaC55 polymerase assessed as [3H]GTP incorporation after 50 min by scintillation proximity assay; set-up: species or system Hepacivirus hominis
How it was run: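 NS5B Δ55 construct (6 nM) with biotinylated oligoG12/polyC template/primer, [3H]-GTP and unlabelled GTP, in 20 mM HEPES pH 7.3, 7.5 mM DTT, 10 mM MgCl2, 60 mM NaCl, BSA and RNasIN. Reactions ran 50 min at room temperature, were stopped with streptavidin SPA beads containing 100 mM EDTA, and were scintillation counted. IC50 came from single experiments over 11 twofold dilutions, accepted only if the positive internal control fell within its SD range.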

[2] = Inhibition of HCV NS5B deltaC21 polymerase assessed as [3H]GTP incorporation after 3 hrs by scintillation proximity assay; set-up: species or system Hepacivirus hominis
How it was run: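 Scintillation proximity assay with the NS5B Δ21 construct at 50 nM, using a polyC/oligoG template/primer with raised GTP and [3H]-GTP levels. The reaction ran 3 h at room temperature, and labelled GTP incorporation was read by scintillation counting.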

Hepatitis C virus = assay: Antiviral activity against HCV by cell-based replicon assay; format: functional, Hepacivirus hominis

Row | Structure (SMILES) | IC50 [1] | IC50 [2] | IC50 ([2]; read-out: IC50) | Activity (Hepatitis C virus)
1 | O=C(O)c1cc2[nH]c(-c3ccc(Oc4cccc(C(F)(F)F)c4)cc3)c(C3CCCCC3)c(=O)n2n1 | 930 nM | Not Active |  | 
2 | C=CCCc1c(-c2ccc(OCc3ccccc3)cc2)[nH]c2cc(C(=O)O)nn2c1=O | 15000 nM |  | 6700 nM | 
3 | O=C(O)c1cc2[nH]c(-c3ccc(OCc4ccccc4)cc3)c(Cc3ccccc3)c(=O)n2n1 | 8900 nM |  | 4200 nM | 
4 | O=C(O)c1cc2[nH]c(-c3ccc(OCc4ccccc4)cc3)c(CC3CCCO3)c(=O)n2n1 (stereo not drawn) | > 12500 nM |  | 10000 nM | 
5 | O=C(O)c1cc2[nH]c(-c3ccc(Oc4cccc(Cl)c4)cc3)c(C3CCCCC3)c(=O)n2n1 | 3300 nM | Not Active |  | 
6 | O=C(O)c1cc2[nH]c(-c3ccc(-c4ccccc4)cc3)c(C3CCCCC3)c(=O)n2n1 | 3300 nM |  | 3100 nM | 
7 | O=C(O)c1cc2[nH]c(-c3ccc(OCc4cccc(OC(F)(F)F)c4)cc3)c(C3CCCCC3)c(=O)n2n1 | 2200 nM |  | 1500 nM | 
8 | CC(C)Cc1c(-c2ccc(OCc3ccccc3)cc2)[nH]c2cc(C(=O)O)nn2c1=O | 15000 nM |  | 9500 nM | 
9 | COCCc1c(-c2ccc(OCc3ccccc3)cc2)[nH]c2cc(C(=O)O)nn2c1=O | 13000 nM |  | 3700 nM | 
10 | O=C(O)c1cc2[nH]c(-c3ccc(Oc4ccccc4)cc3)c(C3CCCCC3)c(=O)n2n1 | 6300 nM | Not Active |  | 
11 | COc1cccc(Oc2ccc(-c3[nH]c4cc(C(=O)O)nn4c(=O)c3C3CCCCC3)cc2)c1 | 900 nM | Not Active |  | 
12 | O=C(O)c1cc2[nH]c(-c3ccc(OCc4ccccc4)cc3)c(-c3ccccc3)c(=O)n2n1 | > 50000 nM |  | > 12500 nM | 
13 | C=CCc1c(-c2ccc(OCc3ccccc3)cc2)[nH]c2cc(C(=O)O)nn2c1=O | > 50000 nM |  | > 12500 nM | 
14 | O=C(O)c1cc2[nH]c(-c3ccc(OCc4ccccc4)cc3)c(CC3CCC3)c(=O)n2n1 | 8800 nM |  | 2800 nM | 
15 | COc1ccc(-c2[nH]c3cc(C(=O)O)nn3c(=O)c2C2CCCCC2)cc1 | 3900 nM | Not Active |  | 
16 | O=C(O)c1cc2[nH]c(-c3ccc(Cc4ccccc4)cc3)c(C3CCCCC3)c(=O)n2n1 | 4000 nM |  | 2600 nM | 
17 | O=C(O)c1cc2[nH]c(-c3ccc(OCc4ccccc4)cc3)c(CCCc3ccccc3)c(=O)n2n1 | 5900 nM |  | 2500 nM | 
18 | CC(C)CCc1c(-c2ccc(OCc3ccccc3)cc2)[nH]c2cc(C(=O)O)nn2c1=O | 5800 nM |  | 1500 nM | 
19 | CC(C)=CCCc1c(-c2ccc(OCc3ccccc3)cc2)[nH]c2cc(C(=O)O)nn2c1=O | 10000 nM |  | 3500 nM | 

Further compounds by falling IC50 ([2]; read-out: IC50), results first:

Row | IC50 [1] | IC50 [2] | IC50 ([2]; read-out: IC50) | Structure (SMILES) | Activity (Hepatitis C virus)
20 | 2200 nM |  | 1200 nM | O=C(O)c1cc2[nH]c(-c3ccc(OCc4ccccc4)cc3)c(CCc3ccccc3)c(=O)n2n1 | 
21 | 6400 nM |  | 1100 nM | O=C(O)c1cc2[nH]c(-c3cccs3)c(C3CCCCC3)c(=O)n2n1 | 
22 | 1200 nM |  | 1000 nM | COc1cccc(COc2ccc(-c3[nH]c4cc(C(=O)O)nn4c(=O)c3C3CCCCC3)cc2)c1 | 
23 | 1500 nM |  | 1000 nM | O=C(O)c1cc2[nH]c(-c3ccc(OCc4ccccc4)cc3)c(C3CCCCC3)c(=O)n2n1 | 
24 | 1800 nM |  | 900 nM | O=C(O)c1cc2[nH]c(-c3ccc(OCc4cccc(C(F)(F)F)c4)cc3)c(C3CCCCC3)c(=O)n2n1 | 
25 |  |  | 680 nM | O=C(N[C@@H](Cc1ccc(O)cc1)C(=O)O)c1cc2[nH]c(-c3cccc(F)c3)c(C3CCCCC3)c(=O)n2n1 | 
26 |  |  | 640 nM | O=C(N[C@@H](Cc1c[nH]cn1)C(=O)O)c1cc2[nH]c(-c3ccco3)c(C3CCCCC3)c(=O)n2n1 | 
27 | 3800 nM |  | 400 nM | O=C(O)c1cc2[nH]c(-c3ccc(OCc4ccccc4)cc3)c(CC3CCCCC3)c(=O)n2n1 | 
28 | 2300 nM |  | 380 nM | O=C(O)c1cc2[nH]c(-c3cccc(F)c3)c(C3CCCCC3)c(=O)n2n1 | 
29 |  |  | 300 nM | O=C(N[C@H](Cc1ccc(O)cc1)C(=O)O)c1cc2[nH]c(-c3ccco3)c(C3CCCCC3)c(=O)n2n1 | 
30 | 2800 nM |  | 290 nM | O=C(O)c1cc2[nH]c(-c3ccco3)c(C3CCCCC3)c(=O)n2n1 | 
31 |  |  | 270 nM | COC(=O)[C@H](Cc1c[nH]c2ccccc12)NC(=O)c1cc2[nH]c(-c3ccco3)c(C3CCCCC3)c(=O)n2n1 | 
32 |  |  | 230 nM | O=C(N[C@@H](Cc1c[nH]c2ccccc12)C(=O)O)c1cc2[nH]c(-c3cccc(F)c3)c(C3CCCCC3)c(=O)n2n1 | 
33 |  |  | 200 nM | O=C(N[C@@H](Cc1c[nH]c2ccccc12)C(=O)O)c1cc2[nH]c(-c3cccs3)c(C3CCCCC3)c(=O)n2n1 | 
34 |  |  | 200 nM | O=C(N[C@H](C(=O)O)c1ccc(O)cc1)c1cc2[nH]c(-c3ccco3)c(C3CCCCC3)c(=O)n2n1 | 
35 |  |  | 180 nM | O=C(NS(=O)(=O)Cc1ccccc1)c1cc2[nH]c(-c3ccco3)c(C3CCCCC3)c(=O)n2n1 | 
36 | 600 nM |  | 170 nM | O=C(O)c1cc2[nH]c(-c3ccc(OCc4ccccc4)cc3)c(CCC3CCCCC3)c(=O)n2n1 | 
37 |  |  | 70 nM | O=C(N[C@@H](Cc1ccc(O)cc1)C(=O)O)c1cc2[nH]c(-c3ccco3)c(C3CCCCC3)c(=O)n2n1 | 
38 |  |  | 60 nM | O=C(N[C@@H](Cc1c[nH]c2ccccc12)C(=O)O)c1cc2[nH]c(-c3ccoc3)c(C3CCCCC3)c(=O)n2n1 | 
39 |  |  | 50 nM | O=C(N[C@@H](Cc1c[nH]c2ccccc12)C(=O)O)c1cc2[nH]c(-c3ccco3)c(C3CCCCC3)c(=O)n2n1 | 50 µM
